Here are results for two compounds from ChEMBL document CHEMBL1143724, “4-Amino-5-vinyl-3(2H)-pyridazinones and analogues as potent antinociceptive agents: Synthesis, SARs, and preliminary studies on the mechanism of action” (Bioorg Med Chem, 2007).

SMILES strings stand for the structures. pKi: −log10 of the molar value. Some results are limits rather than exact numbers.

The subject of one assay is Mus musculus. Nature of the assay: Antinociceptive effect in sc dosed CD1 mouse. Type of assay: functional. The method, boiled down:
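Acetic acid abdominal constriction test, with compounds given sc 30 min before acetic acid. Writhes counted over 10 min. A response was scored as protected if below 3 SD of the control mean. Six to 8 mice per dose, at least 18 per experiment.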

Assay [1] addresses Kappa-type opioid receptor (Homo sapiens, UniProt P41145). Kind of assay: Binding affinity to kappa opioid receptor.
The target in another assay is Mu-type opioid receptor (Homo sapiens, UniProt P35372). Kind of assay: Binding affinity to mu opioid receptor.
Sequence of Mu-type opioid receptor (P35372 whole entry): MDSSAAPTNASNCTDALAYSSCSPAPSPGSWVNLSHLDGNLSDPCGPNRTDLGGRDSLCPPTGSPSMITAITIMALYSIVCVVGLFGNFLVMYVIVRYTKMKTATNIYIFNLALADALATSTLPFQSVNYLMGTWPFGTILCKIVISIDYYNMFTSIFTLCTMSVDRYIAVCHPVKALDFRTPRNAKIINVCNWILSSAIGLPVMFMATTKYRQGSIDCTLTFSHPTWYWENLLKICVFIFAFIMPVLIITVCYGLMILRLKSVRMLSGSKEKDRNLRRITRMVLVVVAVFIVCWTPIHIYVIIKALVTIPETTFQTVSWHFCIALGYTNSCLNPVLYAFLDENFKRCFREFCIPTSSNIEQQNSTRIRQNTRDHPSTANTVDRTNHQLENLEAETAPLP
For assay [2], the target named is Delta-type opioid receptor (Homo sapiens, UniProt P41143). Kind of assay: Binding affinity to delta opioid receptor.
Sequence of Delta-type opioid receptor (P41143 whole entry): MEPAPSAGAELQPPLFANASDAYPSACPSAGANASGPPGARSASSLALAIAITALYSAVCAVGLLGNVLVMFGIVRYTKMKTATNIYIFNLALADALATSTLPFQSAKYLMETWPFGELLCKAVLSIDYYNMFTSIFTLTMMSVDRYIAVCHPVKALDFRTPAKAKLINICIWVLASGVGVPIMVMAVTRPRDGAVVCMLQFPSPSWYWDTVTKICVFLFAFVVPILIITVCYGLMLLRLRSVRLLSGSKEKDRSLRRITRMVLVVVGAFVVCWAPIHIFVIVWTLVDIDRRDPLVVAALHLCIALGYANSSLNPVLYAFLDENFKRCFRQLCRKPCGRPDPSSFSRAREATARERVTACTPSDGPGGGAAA

Sequence of Kappa-type opioid receptor (P41145 whole entry): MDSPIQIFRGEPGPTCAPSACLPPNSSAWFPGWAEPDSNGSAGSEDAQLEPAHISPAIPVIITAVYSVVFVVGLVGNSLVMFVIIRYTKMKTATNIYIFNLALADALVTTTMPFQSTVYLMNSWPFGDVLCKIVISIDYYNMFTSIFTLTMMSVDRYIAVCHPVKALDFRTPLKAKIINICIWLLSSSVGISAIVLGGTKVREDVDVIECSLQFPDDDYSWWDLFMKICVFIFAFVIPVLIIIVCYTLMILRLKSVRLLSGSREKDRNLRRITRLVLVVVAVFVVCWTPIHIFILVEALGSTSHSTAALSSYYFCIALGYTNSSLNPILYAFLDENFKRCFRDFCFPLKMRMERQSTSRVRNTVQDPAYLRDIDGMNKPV

Usually ED50 stands for the dose at which the effect has come halfway, by size or by number of responders. Low readings indicate an effect at a small dose, high ones a need for a large dose. In the case of `C=Cc1c(-c2ccccc2)nn(C)c(=O)c1NCCc1ccccc1`, in the assay with Mus musculus, the ED50 is 89.4 mg/kg.

A word on the pKi: it is the Ki on a negative log10 scale, so that one unit is a factor of ten. Take `C=Cc1c(-c2ccccc2)nn(CCCC)c(=O)c1N`: the pKi (in assay [1]; on Mu-type opioid receptor; in assay [2]) was less than 5.00 throughout.
